tolC growth inh: growth inhibitors of E. coli tolC mutant, primary screen, strain BW25113 ΔtolC::kan, 384-well | OD615 | growth inhibition, % at 10 µM (by protocol) | actives 2.2% (n = 65,000);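 active = growth inhibition at or above a cutoff equal to the mean over every tested compound plus 3 SD, cut at about 60% in these data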;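 note: growth measured after 20 h incubation at 37 °C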
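test system = E. coli BW25113 ΔtolC::kan bacteria | medium = LB with kanamycin 50 µg/mL | signal = OD at 615 nm | schedule = 37 °C, 20 h exposure | evaluation = % inhibition of E. coli growth | compound dosing = one dose of 10 µM final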
HePTP inhibitor: inhibitors of human HePTP phosphatase, primary screen, biochemical, absorbance, leukemia target; Tyrosine-protein phosphatase non-receptor type 7 (Homo sapiens), P35236; recombinant HePTP phosphatase activity, OD absorbance; inhibition, % at 20 µM; actives 0.64% (n = 110,000); AID 521, 2006; in the data active = inhibition above about 50%;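 note: plate controls were vehicle for no effect and reference inhibitor for full effect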
Target sequence (P35236 whole entry, looked up): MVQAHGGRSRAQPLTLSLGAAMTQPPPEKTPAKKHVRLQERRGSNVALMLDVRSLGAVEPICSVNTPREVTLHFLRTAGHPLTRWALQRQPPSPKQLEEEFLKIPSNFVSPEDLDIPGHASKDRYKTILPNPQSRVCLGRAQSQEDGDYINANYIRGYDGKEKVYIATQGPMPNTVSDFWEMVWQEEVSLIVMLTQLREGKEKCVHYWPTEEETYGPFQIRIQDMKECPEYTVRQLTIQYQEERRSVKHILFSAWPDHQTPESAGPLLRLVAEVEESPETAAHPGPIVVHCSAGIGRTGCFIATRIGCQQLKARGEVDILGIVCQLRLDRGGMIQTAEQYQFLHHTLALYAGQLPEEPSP
Ecoli WT expand: growth inhibitors of wild-type E. coli, primary screen, strain BW25113, expanded library, OD600; growth inhibition, % at 100 µM; AID 710, 2007; OD600 absorbance; actives 0.15% (n = 98,000);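 active = growth inhibition above about 50% at one test dose, limit read from the data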;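 note: growth measured after 20 h incubation at 37 °C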
PostGolgi ctrl: growth inhibition of yeast control strain, primary screen, counter-screen for post-Golgi transport modulator project; efflux-deficient yeast background strain, growth absorbance A615, 16 h; inhibition, % at 10 µM; actives 5% (n = 98,000); AID 738, 2007
PLAP act: PLAP enzyme activators, biochemical, luminescence, HTS; Alkaline phosphatase, placental type (Homo sapiens), P05187; purified PLAP enzyme, luminescent substrate read-out; hits give high values; activation fold at 20 µM; actives 1.2% (n = 96,000); AID 696, 2007; in the data active = activation fold above about 2
PostGolgi yeast: phenotypic screen on post-Golgi transport, primary screen | post-Golgi transport phenotypic cell assay | inhibition, % at 10 µM | actives 0.9% (n = 98,000);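 note: yeast cells grown in 1536-well plates; yeast grown about 18 h at 30C before absorbance read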
Starred values were filed as active, the others as inactive; nt = no result given. Hits are enriched below; roughly 5.5% of the tested compounds scored in any of these assays. Cut-off read from the data, not from the text of the source, unless noted: active = inhibition above about 30%; inactive = the rest.

SMILES	tolC growth inh	HePTP inhibitor	Ecoli WT expand	PostGolgi ctrl	PLAP act	PostGolgi yeast
COc1ccc(-c2noc(-c3ccccc3C(=O)NCc3ccco3)n2)cc1OC	9	7	-10	31*	0.8	-2
CCN(CC)c1ccc(C(=O)NCc2ccccn2)cc1	nt	2	nt	nt	nt	nt
COc1cccc(-c2nnc(NC(=O)c3ccc(S(=O)(=O)N4CCOCC4)cc3)o2)c1	94*	13	-4	6	1.3	4
CC(=O)Nc1ccc(N/C(C)=C/C(=O)c2ccc(Br)cc2)cc1	nt	-6	nt	nt	nt	nt
COc1ccc(C(=O)N2CCCc3ccccc32)cc1	3	4	6	-3	0.9	-8
COc1ccccc1NC(=O)c1cc(Sc2nncn2C)nc2ccccc12	7	6	1	33*	1.3	1
Cc1ccc(NC(=O)c2cccs2)cc1C	nt	3	nt	nt	nt	nt
CCC(c1nnnn1Cc1ccco1)N(CCc1ccccc1)Cc1cc2cc(C)ccc2[nH]c1=O (stereo unspecified)	51	-8	nt	nt	1.2	nt
COc1ccc(C2CC(C(F)(F)F)n3ncc(C(=O)NCc4ccco4)c3N2)cc1OC (stereo unspecified)	nt	-20	nt	nt	nt	nt
CSc1nc2ccc(NC(=O)c3ccc(Br)cc3F)cc2s1	nt	5	nt	nt	nt	nt
CCc1ccc(C2=NN(c3ccc(S(N)(=O)=O)cc3)C(c3ccc(F)cc3)C2)cc1 (stereo unspecified)	nt	nt	-11	91*	1.4	18
Cc1cccc(C)c1NC(=O)C(=O)NCC1CCCO1 (stereo unspecified)	nt	-8	nt	nt	nt	nt
CCSc1nnc(NC(=O)c2ccc3c(c2)OCO3)s1	0	8	-5	41*	1	10
C=CCn1c(/C=C(/OC(=O)c2ccccc2)c2ccccc2)nc2ccccc21	nt	7	nt	nt	nt	nt
Cc1nn(-c2ccccc2)c(Cl)c1C(=O)Nc1nnc(C2CCCC2)s1	100*	5	-22	4	1.5	-4
Cn1nc(C(F)(F)F)c2cc(NC(=O)OCc3ccc(C(C)(C)C)cc3)sc21	nt	nt	-4	38*	1.5	-5
Cc1ccc(NC2=NC3(CCCCC3)N=C(N)N2)c(C)c1	-9	0	13	-5	2.2*	-5
c1ccc(-c2nc(CSc3nnnn3-c3ccccc3)cs2)cc1	55	-6	-7	49*	0.7	-13
O=C(Nc1ccc(Br)cc1)c1ccc(CSC2=NCCS2)cc1	nt	nt	-10	34*	1	2
Cc1nc(N2CCC(C)CC2)c2oc3ccccc3c2n1	nt	0	-2	30*	1.5	4
c1cncc(-c2nc(NCc3ccco3)c3ccccc3n2)c1	30	14	2	57*	0.8	-5
CSc1ccc(CNc2ccc(C)cc2)cc1	nt	nt	5	-1	0.9	0
CCn1c(SCC(=O)N2CCCC2)nc2ccccc2c1=O	-7	6	-4	12	1.3	-5
COCCCNC(=O)c1cccc(C(=O)NCCCOC)c1	-12	9	1	41*	0.9	-2
Cc1ccc(Cn2c(CN(C)Cc3ccccc3)nc3c2c(=O)n(C)c(=O)n3C)cc1	50	4	-5	38*	1.5	0
SMILES	tolC growth inh	HePTP inhibitor	Ecoli WT expand	PostGolgi ctrl	PLAP act	PostGolgi yeast
CCCCOC(=O)c1ccc(NS(=O)(=O)c2ccc3ccccc3c2)cc1	nt	2	nt	nt	nt	nt
CSc1nc2nccc(/C=C\c3ccccc3)n2n1	nt	nt	-11	14	1	-1
O=C(Nc1nccs1)c1sc2ccccc2c1Cl	nt	82*	-10	9	1	-1
CC(C)(C)NC(=O)C(c1ccco1)N(C(=O)Cn1nnc(-c2ccc(F)cc2)n1)c1ccccc1F (stereo unspecified)	71*	-1	0	79*	1.4	76*
C1CCC(c2nn3c(-c4n[nH]c5c4CCC5)nnc3s2)CC1	39	8	9	5	2.3*	10
COc1cc(OC)c(C2SCCN2S(=O)(=O)c2ccc3ccccc3c2)cc1OC (stereo unspecified)	nt	-2	nt	nt	nt	nt
CCSc1nnc(NC(=O)C(C)(C(F)(F)F)C(F)(F)F)s1	6	-1	-9	23	1.1	16
CCOC(=O)N1CCN(C(=O)CCCn2c(=S)[nH]c3ccc(Br)cc3c2=O)CC1	nt	nt	9	1	2*	5
Cn1c(C(=O)NCCN2CCOCC2)cc2c(=O)n(C)c3ccccc3c21	2	8	8	18	1.4	-5
O=C(c1cc(-c2ccc(Cl)cc2)on1)N1CCOCC1	0	4	7	26	1.1	-3
Cc1cc(C)c(NC(=O)C(C)Sc2nc3ccccc3s2)c(C)c1 (stereo unspecified)	nt	7	nt	nt	nt	nt
Brc1ccccc1-c1nnc(COc2ncnc3c2cnn3-c2ccccc2)o1	3	0	-5	74*	0.9	1
CCn1c(C(=O)OC)cc2c1ccn2-c1ccc(F)cc1	96*	0	4	1	0.9	12
Cc1nc(N2CCN(Cc3ccc4c(c3)OCO4)CC2)c2oc3ccccc3c2n1	95*	-8	nt	nt	nt	nt
COc1cc(NC(=O)Cn2nc(C(F)(F)F)c(Cl)c2C)c(OC)cc1Cl	nt	18	nt	nt	nt	nt
CCCCN(CC)c1nc(-c2ccncc2)nc2ccccc12	nt	nt	13	63*	1.7	5
COc1ccc(CCNC(=O)CCSc2nc(-c3ccco3)cc(C(F)(F)F)n2)cc1	8	-5	-12	-10	1.1	1
O=C1NC(=S)S/C1=C/c1ccccc1Sc1ccc(Cl)cc1	nt	4	nt	nt	nt	nt
COc1ccc(-c2cc(-c3ccccc3)n[nH]2)cc1	nt	4	nt	nt	nt	nt
Cc1ccc([N+](=O)[O-])cc1-c1ccc(/C=C2/C(=O)NC(=O)N(c3ccccc3)C2=O)o1	nt	8	nt	nt	nt	nt
CCOC(=O)c1sc2nc3n(c(=O)c2c1C)CCCCC3	24	6	1	30*	1.1	-5
Cc1ccc(S(=O)(=O)N2CCN(CC(=O)NC3CCCc4ccccc43)CC2)c(C)c1 (stereo unspecified)	nt	nt	-12	33*	71	0
NC(=S)N/N=C/c1ccc(-c2cc(Cl)ccc2Cl)o1	nt	nt	0	93*	0.9	19
CC(=O)NS(=O)(=O)c1ccc(NC(=O)c2cc([N+](=O)[O-])ccc2Cl)cc1	nt	2	nt	nt	nt	nt
CCOC(=O)c1c(C)oc2c1c1c(c3ccccc32)OCN(Cc2cccnc2)C1	5	-2	-10	35*	1.5	9
Cc1ccc2nc(NC(=O)CN(C)S(=O)(=O)c3cccc4nsnc34)sc2c1	-16	-2	1	-10	0.9	6
COc1ccccc1-c1cc(C(=O)NCc2ccc(Cl)cc2)no1	-4	2	-3	6	1	8

Screening results (PubChem)
